Consider six molecules from article PMC5439940 (International Journal of Nanomedicine, 2017).

Data set [1] is described as follows: Plasma retention of liposomal MTX-DG versus intact MTX in mice. The format is in vivo. Conditions: IV. Summed up: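 Female F1(CBA × C57BL/6) mice, 20–22 g, 6–8 weeks old, received 10 mg/kg free parent drug or an equivalent liposomal prodrug dose IV by tail vein (0.2 mL). Groups of n=3 were decapitated at set times and serum collected at 600×g for 10 min. Drug was measured by RP-HPLC after HClO4 deproteinisation; prodrug by RP-HPLC with UV detection at 313 nm. Both were calibrated against spiked or extracted control serum.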

The test system of data set [2] is ASF-LL T-cell leukemic lymphoma. The data set is described as follows: Antitumor effect in transplanted mouse T-cell leukemic lymphoma. Format: in vivo. Summed up: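 A/Sn female mice aged 6 or 12 months, one experiment per age, received 10^6 ASF-LL cells SC on day 0. Groups of n=6 got IV free parent drug (10 mg/kg) or an equivalent liposomal prodrug dose in 0.2 mL PBS/1 mM EDTA, pH 7.0, on days 3, 5, 10 and 12. Controls got vehicle. Daily survival monitoring; euthanasia at >20% weight loss and/or food rejection. Mean ± SD, Student's t-test.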

The next data set deals with A549 or CoLo-357 cells. The format is cell-based, human. Conditions: for Effect of inhibitor on liposome accumulation/binding: preincubation with inhibitor, then liposomes 100 μM total lipids, 37°C.

Regarding `CN(Cc1cnc2nc(N)nc(N)c2n1)c1ccc(C(=O)N[C@@H](CCC(=O)O)C(=O)O)cc1` [MTX, Methotrexate], the “t1/2α and t1/2β of MTX relative to MTX-DG (times lower)” value in data set [1] is reported as “approximately 4 times”. The “Delay of palpable lymphoma appearance and tumor growth vs controls” value in data set [2] (both experiments, 10 mg/kg MTX or equivalent IV on days 3, 5, 10, 12) is “significant delay in palpable lymphoma appearance”. The “Increase in the mean life span vs control group” value in data set [2] (first experiment, mice aged 6 months, 4 IV injections, days 3, 5, 10, 12) was determined as 23%. Moreover, the “Toxicity / tolerability in old recipient mice” value in data set [2] (second experiment, mice aged 12 months, 4 IV injections) was “pronounced toxicity”.

As for `CN(C)CCCN1c2ccccc2Sc2ccc(Cl)cc21` [chlorpromazine], the “Effect of inhibitor on liposome accumulation/binding” value with A549 or CoLo-357 cells is reported as “concentration-dependent decrease in liposome accumulation”. Still for that read-out and setting: the same measure for `COc1cc2c(c(OC)c1OC)-c1ccc(OC)c(=O)cc1[C@@H](NC(C)=O)CC2` [colchicine]: “elusive effects”; for `C=C1[C@@H](C)[C@H]2[C@H](Cc3ccccc3)NC(=O)[C@]23OC(=O)/C=C/[C@H](O)CCC[C@@H](C)C/C=C/[C@H]3[C@@H]1O` [cytochalasin B]: “elusive effects”; for `COC(=O)Nc1nc2ccc(C(=O)c3cccs3)cc2[nH]1` [nocodazole]: “elusive effects”. For Methyl-β-cyclodextrin, the “Cell death caused by inhibitor” value in the data set on A549 or CoLo-357 cells (in the range of concentrations required for the inhibitory studies) is recorded as > 50%.
